Data: PMC3833035 (Blood, 2011)
“Also recorded” adds a separate entry of the source. Blank lines part the entries; values can stand above or below the molecule they belong to. No end group written: not given here.

What was measured:
[1] = system: recombinant or affinity purified human VAP-1; test: Surface plasmon resonance; format: binding
[2] = system: Siglec-9 expression on granulocytes; test: Induction of Siglec-9 expression on granulocytes; format: cell-based, human; conditions: FMLP 0.5 and 5 μg/mL, FACS, MFI, n = 4; for Siglec-9 up-regulation on granulocytes, 2 h: TNF-α 10 and 200 U/mL, LPS 10 and 100 ng/mL
Outline: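 Leukocytes from four healthy volunteers were prepared by red-cell lysis of whole blood. Treatments were FMLP (0.5 or 5 μg/mL, 5 min or 2 h), TNF-α (10 or 200 U/mL, 2 h) or LPS (10 or 100 ng/mL, 2 h); untreated cells were controls. Cells were stained with anti-Siglec-9 mAb (3G6 as control), then Alexa546 anti-mouse IgG. Granulocytes were gated by FITC-anti-CD66b and read by flow cytometry as MFI minus control-antibody MFI, mean ± SEM.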

[3] = system: human granulocyte binding to inflamed synovial vessels; test: Granulocyte binding to vessels in inflamed synovia; format: cell-based; conditions: TNF-α 200 U/mL, 2 h; granulocytes from three donors
Outline: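 Percoll-purified granulocytes from three donors were incubated 2 h with TNF-α (200 U/mL) or left untreated. They were then pre-treated 30 min with anti-Siglec-9 or control antibodies. Cells were bound to frozen sections of inflamed human synovium under rotation for 30 min, then glutaraldehyde-fixed. Vessel-bound cells were counted and expressed as % of control-mAb binding (100%), mean ± SEM.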

[4] = system: VAP-1 in melanoma tumor; test: Digital autoradiography of tumor cryosections; format: in vivo, mouse; conditions: i.v. 3.0 ± 0.4 MBq, 15 min
Outline: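 B16 melanoma cells were inoculated abdominally, and mice were used 11 days later. Mice received 68Ga-labelled DOTA test peptide i.v. (3.0 ± 0.4 MBq) and were killed after 15 min. Tumour cryosections went to digital autoradiography as PSL/mm2. ROIs covered VAP-1-positive and VAP-1-negative areas, set by anti-mouse VAP-1 staining of adjacent sections. Background was subtracted and values normalised to muscle; four mice, mean ± SD.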

[5] = system: human VAP-1 (KOTG mice); format: in vivo, human (transgene in mouse)
Outline: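 Ear inflammation was induced with 4 drops of 5% (w/v) DNCB in acetone on the right ear, one day before imaging. Mice were VAP-1 KO, or KOTG (mouse VAP-1-deficient, with human VAP-1 on endothelium under the Tie-1 promoter). 68Ga-DOTA-peptide was given i.v. (KO 7.4 ± 1.8, KOTG 7.5 ± 3.0 MBq). Dynamic PET ran 30 min (OSEM2D), read as SUV, and was checked by ex vivo gamma counting of excised tissues.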

[6] = system: VAP-1 (wild type mice bearing melanoma xenografts); format: in vivo, mouse
Outline: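 Wild-type mice received B16 melanoma cells in the neck area and were used 11 days later. 68Ga-DOTA-peptide was injected i.v., then dynamic PET ran 60 min (OSEM2D reconstruction). SUV is ROI radioactivity concentration divided by injected activity per body weight, corrected for tail residue. A separate group got 500-fold molar excess of unlabeled peptide co-injected. Blood, urine and organs were then excised, weighed and gamma-counted.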

[7] = system: site of inflammation (VAP-1); test: PET imaging, rats with turpentine-induced sterile inflammation; format: in vivo, rat (Sprague-Dawley)
Outline: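 Sprague-Dawley rats received turpentine oil s.c. in the upper neck, and 24 h later 68Ga-labelled DOTA test peptide i.v. (18.4 ± 3.1 MBq). A 60 min list-mode PET scan was reconstructed by OSEM3D, with blood sampled during imaging. ROIs covered inflammation, muscle, organs and bladder. SUV was ROI concentration divided by injected activity per body weight, corrected for tail residue. Excised organs were then gamma-counted as SUV; three animals.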

[8] = system: VAP-1 negative knockout mice bearing melanoma xenografts; format: in vivo, mouse; conditions: KO 60 min; i.v.; ex vivo; mean ± SD, n = 2
Outline: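 VAP-1 knockout mice received B16 melanoma cells in the neck area and were used 11 days later. 68Ga-DOTA-Siglec-9 peptide was given i.v. (7.8 ± 2.3 MBq, as stated for tumor-bearing mice). Blood, urine and organs were excised, weighed and gamma-counted. Uptake is given as SUV: tissue radioactivity concentration divided by injected radioactivity per body weight.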

[9] = target: Vascular Adhesion Protein-1 (VAP-1), human, recombinant (human) (UniProt Q16853); test: SPR
[10] = system: VAP-1; conditions: tyrosine 471 of VAP-1 and Arg293 in Siglec-10; ref [6]; cited from earlier work
[11] = system: mouse VAP-1; test: Adhesion of CHO-Siglec-E cells to CHO cells transfected with mouse VAP-1; format: cell-based; conditions: CHO-Siglec-E or mock; Supplemental Figure 1
Outline: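 CHO cells expressing mouse VAP-1, or mock CHO, were grown to confluence in 96-well plates and blocked with PBS/1% BSA. CFSE-labelled CHO-Siglec-E cells (2 × 10^5) were added for 30 min at 37°C. After nine washes, adherence was read by fluorometer, and the wells were imaged by microscope.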

[12] = WT 60 min, i.v., ex vivo, mean ± SD, n = 3

UniProt Q16853, sequence (Q16853 whole entry): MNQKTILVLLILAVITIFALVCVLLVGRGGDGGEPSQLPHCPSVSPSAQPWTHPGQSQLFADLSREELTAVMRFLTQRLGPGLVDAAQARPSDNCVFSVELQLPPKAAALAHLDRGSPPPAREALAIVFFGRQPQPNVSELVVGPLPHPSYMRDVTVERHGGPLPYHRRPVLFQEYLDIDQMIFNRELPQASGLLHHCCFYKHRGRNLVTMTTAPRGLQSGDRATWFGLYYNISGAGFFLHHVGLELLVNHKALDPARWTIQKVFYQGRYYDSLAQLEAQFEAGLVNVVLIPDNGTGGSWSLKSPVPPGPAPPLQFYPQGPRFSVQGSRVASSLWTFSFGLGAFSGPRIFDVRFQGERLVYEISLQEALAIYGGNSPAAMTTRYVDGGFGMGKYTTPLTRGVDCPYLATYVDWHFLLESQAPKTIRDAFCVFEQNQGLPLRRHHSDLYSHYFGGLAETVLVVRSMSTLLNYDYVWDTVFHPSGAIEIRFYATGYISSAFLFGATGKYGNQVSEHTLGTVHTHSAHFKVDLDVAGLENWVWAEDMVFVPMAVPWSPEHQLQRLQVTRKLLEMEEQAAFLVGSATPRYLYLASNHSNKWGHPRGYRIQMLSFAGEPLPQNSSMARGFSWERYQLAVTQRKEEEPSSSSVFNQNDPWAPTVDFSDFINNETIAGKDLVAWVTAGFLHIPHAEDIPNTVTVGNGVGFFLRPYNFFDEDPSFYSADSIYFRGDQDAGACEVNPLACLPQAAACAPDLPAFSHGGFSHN

binding to recombinant VAP-1 (SPR), double arginine mutant ([1]; both arginines mutated to alanines, data not shown): failed to bind recombinant VAP-1
Molecule: mutated Siglec-9 peptide: mutated Siglec-9 peptide, in which both arginines were mutated to alanines (CAALSLSWAGLTLCPS; also: cyclic peptide, ring type not given here)

Molecule: tumor necrosis factor-α [TNF-α]
Siglec-9 up-regulation on granulocytes, 2 h [2]: significant up-regulation of Siglec-9 after 2 h
granulocyte binding to inflamed synovial vasculature after TNF-α [3]: significantly increased granulocyte binding to synovial vasculature

Molecule: CARLSLSWRGLTLCPSK [^68Ga-DOTA-peptide]
distribution of radioactivity within tumor [4]: radioactivity concentrated in the periphery of the tumor
detection of inflammation in the mouse (PET) ([5]; DNCB ear skin inflammation, Supplemental Figure 2): able to detect inflammation in the mouse
signals in many organs, KOTG vs KO mice ([5]; i.v. 7.5 ± 3.0 MBq (KOTG), 7.4 ± 1.8 MBq (KO), Supplemental Table 2): detects human VAP-1 in many organs realized as higher signals than in KO mice
uptake in kidney (SUV), WT [6, 12]: 5.10 ± 0.86 standardized uptake values
uptake in liver (SUV), WT [6, 12]: 1.82 ± 0.25 standardized uptake values
uptake in lung (SUV), WT [6, 12]: 0.69 ± 0.21 standardized uptake values
uptake in muscle (SUV), WT [6, 12]: 0.21 ± 0.07 standardized uptake values
uptake in small intestine (SUV), WT [6, 12]: 0.59 ± 0.16 standardized uptake values
uptake in tumour (SUV), WT [6, 12]: 0.56 ± 0.12 standardized uptake values
accumulation at tumor site (PET) ([6]; i.v. 7.8 ± 2.3 MBq, B16 melanoma, wild type mice): accumulated at the tumor site
accumulation at sites of inflammation vs muscle (PET) ([7]; i.v. 18.4 ± 3.1 MBq, 5-10 min, 24 h after turpentine, rat): quickly and preferentially accumulated at the sites of inflammation (5-10 min) in comparison to the muscle; also recorded: clearly seen at the site of inflammation (I) but not in the surrounding muscle
elimination route ([7]; i.v., PET): eliminated rapidly via kidneys to the urinary bladder
uptake in blood (SUV), KO [8]: 0.25 ± 0.01 standardized uptake values
uptake in kidney (SUV), KO [8]: 7.78 ± 1.47 standardized uptake values
uptake in liver (SUV), KO [8]: 0.97 ± 0.07 standardized uptake values
uptake in muscle (SUV), KO [8]: 0.04 ± 0.01 standardized uptake values
uptake in small intestine (SUV), KO [8]: 0.08 ± 0.01 standardized uptake values
uptake in tumour (SUV), KO [8]: 0.20 ± 0.02 standardized uptake values

Molecule: lipopolysaccharide [LPS]
Siglec-9 up-regulation on granulocytes, 2 h [2]: significant up-regulation of Siglec-9 after 2 h

percent reduction of binding against the wild type peptide [9]: 66%
Molecule: cyclic Siglec-9-like peptide without Arg284 (P1_noArg284) (from UniProt Q9Y336 283-297)

Molecule: formyl-methyl-leucine-phenylalanine [FMLP]
Siglec-9 up-regulation on granulocytes, 2 h [2]: further up-regulation was seen after 2 h; also recorded: roughly two-fold after 2 h
Siglec-9 up-regulation on granulocytes, 5 min ([2]; 5 min): slightly up-regulated Siglec-9 expression already after 5 min; also recorded: slight up-regulation was already seen after 5 min

percent reduction of binding against the wild type peptide [9]: 42%
Molecule: cyclic Siglec-9-like peptide without Arg290 (P1_noArg290) (from UniProt Q9Y336 283-297)

binding to recombinant VAP-1 (SPR) ([1]; Biacore X, CM5 chip, immobilized VAP-1, wild type peptide at 0-400 μM): bound to recombinant VAP-1
Molecule: CARLSLSWRGLTLCPS [wild type peptide]

B1: Siglec-10: lymphocyte ligand for VAP-1 (protein, UniProt Q96LC7 17-697, looked up)
Sialic acid-binding Ig-like …: MDGRFWIRVQESVMVPEGLCISVPCSFSYPRQDWTGSTPAYGYWFKAVTETTKGAPVATNHQSREVEMSTRGRFQLTGDPAKGNCSLVIRDAQMQDESQYFFRVERGSYVRYNFMNDGFFLKVTALTQKPDVYIPETLEPGQPVTVICVFNWAFEECPPPSFSWTGAALSSQGTKPTTSHFSVLSFTPRPQDHNTDLTCHVDFSRKGVSAQRTVRLRVAYAPRDLVISISRDNTPALEPQPQGNVPYLEAQKGQFLRLLCAADSQPPATLSWVLQNRVLSSSHPWGPRPLGLELPGVKAGDSGRYTCRAENRLGSQQRALDLSVQYPPENLRVMVSQANRTVLENLGNGTSLPVLEGQSLCLVCVTHSSPPARLSWTQRGQVLSPSQPSDPGVLELPRVQVEHEGEFTCHARHPLGSQHVSLSLSVHYSPKLLGPSCSWEAEGLHCSCSSQASPAPSLRWWLGEELLEGNSSQDSFEVTPSSAGPWANSSLSLHGGLSSGLRLRCEAWNVHGAQSGSILQLPDKKGLISTAFSNGAFLGIGITALLFLCLALIIMKILPKRRTQTETPRPRFSRHSTILDYINVVPTAGPLAQKRNQKATPNSPRTPLPPGAPSPESKKNQKKQYQLPSFPEPKSSTQAPESQESQEELHYATLNFPGVRPRPEARMPKGTQADYAEVKFQ
dependence of Siglec-10/VAP-1 interaction on enzymatic activity [10]: completely dependent on the enzymatic activity of VAP-1

B2: Siglec-E: mouse molecule corresponding to human Siglec-9, expressed on CHO cells (protein)
chain: QNPQEVFTLNVERKVVVQEGLCVLVPCNFSYLKKRLTDWTDSDPVHGFWYREGTDRRKDSIVATNNPIRKAVKETRNRFFLLGDPWRNDCSLNIREIRKKDAGLYFFRLERGKTKYNYMWDKMTLVVTALTNTPQILLPETLEAGHPSNLTCSVPWDCGWTAPPIFSWTGTSVSFLSTNTTGSSVLTITPQPQDHGTNLTCQVTLPGTNVSTRMTIRLNVSYAPKNLTVTIYQGADSVSTILKNGSSLPISEGQSLRLICSTDSYPPANLSWSWDNLTLCPSKLSKPGLLELFPVHLKHGGVYTCQAQHALGSQHISLSLSPQSSATLSEMMMGTFVGSGVTALLFLSVCILLLAVRSYRRKPARPAVVAPHPDALKVSVSQNPLVESQADDSSEPLPSILEAAPSSTEEEIHYATLSFHEMKPMNLWGQQDTTTEYSEIKFPQRTAWP
adhesion of Siglec-E cells to mouse VAP-1 cells [11]: no VAP-1-Siglec-E mediated adhesion was detected
